# Screens as filed in PubChem.
# A selection: hits, their analogues and other compounds. The true share with any hit is near 1.3%.
# CASP6 VEID inh = inhibitors of human caspase-6 | P55212 | purified caspase-6, Z-VEID-R110 cleavage fluorescence | inhibition, % at 12.5 µM | 0.53% of 350,000 active | AID 686996;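 active means mean inhibition across replicates at least about 35%, with every replicate also reaching that limit, limit read from the data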;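 further: 0% = median of neutral control wells and 100% = no fluorescence left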
# Target sequence (P55212 24-179 limits assumed): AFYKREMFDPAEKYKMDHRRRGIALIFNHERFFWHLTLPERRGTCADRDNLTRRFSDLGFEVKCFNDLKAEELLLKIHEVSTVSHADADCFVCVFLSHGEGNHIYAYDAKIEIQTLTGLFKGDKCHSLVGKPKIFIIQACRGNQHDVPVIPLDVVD
# Target sequence (P55212 194-293 limits assumed): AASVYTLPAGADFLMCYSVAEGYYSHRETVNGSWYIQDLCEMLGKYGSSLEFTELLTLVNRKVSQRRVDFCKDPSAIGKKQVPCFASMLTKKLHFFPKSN
# LEDGF integ inh = blocks HIV-1 LEDGF/p75-dependent DNA integration; TR-FRET IN-LEDGF/p75 DNA integration, Eu/Cy5; inhibition, % at 3.7 µM; 0.64% of 370,000 active; AID 743269;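 active means inhibition above the screen-wide mean plus 3 SD, cut at about 13% in these data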;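 further: signal is the Cy5 over europium emission ratio at 671 and 618 nm; 0% = plate median of compound wells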
# ARFGAP1 inh = inhibitors of rat ARFGAP1; Arfgap1-stimulated ARF1 GTP hydrolysis, GDP FP detection; inhibition, % at 16.5 µM; 0.26% of 360,000 active; AID 651572;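 active means inhibition above a per-plate limit, mean inhibition of low control wells plus 3 SD, cut at about 25% in these data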;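 further: 0% = DMSO wells with enzyme and 100% = wells lacking Arfgap1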
# Target sequence (Q62848 1-136 limits assumed): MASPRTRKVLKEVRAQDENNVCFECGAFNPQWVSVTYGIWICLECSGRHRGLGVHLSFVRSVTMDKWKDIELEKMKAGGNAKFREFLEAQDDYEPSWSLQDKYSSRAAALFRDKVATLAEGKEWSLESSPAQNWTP
#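 System: truncated rat Arfgap1 GAP domain / Medium: HEPES-based buffer, pH 7.5 / Also added: N-terminally truncated human ARF1-GTP substrate / Incubation: enzyme reaction 120 min at 25 °C after 20 min preincubation / Measured by: FP of antibody-bound GDP Alexa 633 tracer, ex 620/em 688 nm / Replicates: singlicate, each compound tested once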
# TDP2 absorb = TDP2 (human) inhibition, absorbance primary screen | O95551 | recombinant TDP2, T5PNP hydrolysis, p-nitrophenol absorbance 415 nm | inhibition, % at 12.8 µM | 0.34% of 370,000 active | AID 720702;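 active means inhibition above the mean of all tested compounds plus 3 SD, set per campaign, cut at about 25% in these data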;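 further: 0% = DMSO with enzyme and 100% = buffer with substrate but no TDP2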
#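 test system = human TDP2 enzyme | input = TDP2 enzyme at 120 nM final | medium = 50 mM Tris-HCl pH 7.5 with Mg2+, KCl, DTT, BSA | also added = T5PNP substrate, 5 mM | times = 2 h at 37 °C | technique = epi absorbance | benchmarks = high control without enzyme, low control DMSO plus TDP2 | replication = each compound tested once, singlicate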
# ASAP1 inh = inhibitors of human ASAP1 ArfGAP activity. inhibition, % at 16.5 µM. 0.19% of 360,000 active. ASAP1-stimulated ARF1 GTP hydrolysis, GDP FP detection. Q9ULH1;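 further: 0% = vehicle with enzyme and substrate and 100% = no enzyme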
# TDP2 confirm = human TDP2 inhibition, confirmation; shares compounds with TDP2 absorb; recombinant human TDP2, absorbance read-out; inhibition, % at 12.8 µM; 22% of 1,100 active; AID 743263;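 further: 0% = vehicle with enzyme and 100% = no enzyme buffer only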
# IN multimer act = HIV-1 integrase multimerization activation, counter-screen; TR-FRET HIV-1 integrase multimerization, biochemical; shares compounds with LEDGF integ inh; activation, % at 7.7 µM; 17% of 2,000 active; in the data active means activation above about 8.9%
# TR-FRET interf = TR-FRET optical interference, LEDGF/p75 integration counter-screen | shares compounds with LEDGF integ inh | TR-FRET optical interference counterscreen, HIV-1 IN multimerization | inhibition, % at 7.7 µM | 2,000 tested, under 10 active;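 active means inhibition above the mean over all tested compounds plus 3 SD, which no compound reached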;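 further: 0% = integrase with antibodies and DMSO and 100% = antibodies without integrase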
# IN-LEDGF confirm = confirmation of HIV-1 LEDGF/p75-dependent integration inhibitors; inhibition, % at 3.7 µM; shares compounds with LEDGF integ inh; 36% of 2,000 active; TR-FRET LEDGF/p75-dependent HIV-1 integration, biochemical; in the data active means inhibition above about 14%
# * = called active by the depositor; . = no result given. Unless noted, no stated cut-off is given here; in the data, active means inhibition above about 25%; inactive means the rest.
SMILES,CASP6 VEID inh,LEDGF integ inh,ARFGAP1 inh,TDP2 absorb,ASAP1 inh,TDP2 confirm,IN multimer act,TR-FRET interf,IN-LEDGF confirm
O=C(CCc1nc(-c2ccc(Cl)cc2)no1)OCc1ccc(Br)cc1,.,15.8*,-1.4,39.8*,-2.3,3.8,-0.4,1.9,-3.9
CCC(=O)N[C@@H]1CC[C@H](CC(=O)NCc2cc(F)cc(F)c2)O[C@@H]1CO,-0.6,.,.,.,.,.,.,.,.
O=S(=O)(Nc1ccc(O)c2ccccc12)c1ccc(F)cc1,13.3,26.7*,-3.1,46.6*,-13.2,19.3,4.7,-23.8,7.9
Cc1ccc(OCC(=O)c2cc(C)c(C)cc2C)c([N+](=O)[O-])n1,.,2.8,-1.3,-6.6,-5.0,.,.,.,.
Cc1ccc(NC(=O)CN2C(=O)COc3ccc(S(=O)(=O)N4CCCC4)cc32)c(C)c1,2.3,0.6,6.4,-16.4,-1.7,.,.,.,.
O=C(CSc1ccc(Cl)cc1)NC1=NN(c2ccccc2)C(=O)C1,4.4,3.8,-3.7,25.4*,-6.6,-0.8,.,.,.
COCCN(C(=S)Nc1cccc(OC)c1)C1CCN(C(C)=O)CC1,.,0.1,-14.1,-3.7,-18.2,.,.,.,.
COc1ccc(/C(C)=N/OCC(=O)Nc2nc3ccccc3s2)cc1OC,3.0,3.4,16.5,-12.1,0.7,.,.,.,.
CCc1nnc(N/N=C/c2cc(C)c(C)cc2C)n1N,9.3,57.8*,2.7,65.4*,-2.5,7.7,-2.2,11.3,-4.1
COC1=CC(=O)c2c(ccc3ncnc(N)c23)C1=O,99.8*,52.5*,13.9,84.9*,22.9,81.6*,7.2,-25.9,73.1*
O=C1C=C(N2CCOCC2)c2ccccc2C1=O,99.7*,22.3*,1.2,64.7*,4.7,86.5*,3.1,-11.0,72.3*
CC(=O)NC1C(=O)N(CCN2CCOCC2)c2ccc(Br)cc21 (stereo unspecified),34.5,15.9*,-11.0,44.1*,-20.2,36.2*,0.4,-1.5,37.5*
O=c1cc(-c2cccc([N+](=O)[O-])c2)[nH][nH]1,.,21.7*,-2.5,71.2*,3.8,14.9,-2.2,11.2,8.2
O=C1CC(c2ccccc2)=NN1c1ccccc1,2.4,20.8*,1.4,64.9*,0.8,12.5,1.3,-4.5,1.6
CN1CCN(S(=O)(=O)c2cccc(C(=O)Nc3cc(C(F)(F)F)ccc3N3CCCC3)c2)CC1,-4.1,-1.9,5.7,-1.0,-25.6,.,.,.,.
CC(=O)Nc1ccc(NC(=S)Nc2ccccc2)cc1,.,-3.4,-3.6,3.8,2.4,.,.,.,.
COc1cc(/C=N/Nc2nncn2/N=C/c2ccc(O)c(OC)c2)ccc1O,4.2,47.9*,10.5,67.3*,-14.7,7.5,6.8,-24.2,-5.9
CCC(CNc1cc(OC)cc2cccnc12)NC1CCCCC1 (stereo unspecified),70.5*,57.9*,7.2,79.1*,18.1,24.7*,6.3,-22.1,75.9*
COc1ccc(OC)c(/C=N/Nc2nncn2/N=C/c2cc(OC)ccc2OC)c1,.,38.8*,18.0,66.9*,10.0,6.8,0.9,-4.5,2.0
C/C(=C\C(=O)c1cccnc1)Nc1ccc(O)cc1,.,17.1*,2.0,27.0*,12.6,-3.9,2.2,-7.9,-2.1
CCc1ccc2c(c1)NC(=O)C2(C)Cc1ccc(C(F)(F)F)o1 (stereo unspecified),1.9,3.7,4.5,-11.6,4.0,.,.,.,.
C(=N\Nc1nncn1/N=C/c1ccco1)/c1ccco1,-0.8,37.1*,5.0,55.1*,6.0,0.5,1.0,-5.2,1.8
CC(=C\c1ccccc1)/C=C1/SC(=S)N(C(C(=O)O)C(C)C)C1=O (stereo unspecified),3.6,4.3,-14.4,-9.7,-11.9,.,.,.,.
O=c1cc(-c2ccccc2)[nH]n1-c1ccccc1,-0.8,36.6*,7.0,75.5*,5.0,-2.7,1.3,-4.6,-0.8
COc1cc(-c2[nH]nc3c2C(c2ccco2)C(C#N)=C(N)O3)cc(OC)c1OC (stereo unspecified),5.2,15.9*,1.9,42.5*,6.4,8.8,1.8,-9.0,7.6
SMILES,CASP6 VEID inh,LEDGF integ inh,ARFGAP1 inh,TDP2 absorb,ASAP1 inh,TDP2 confirm,IN multimer act,TR-FRET interf,IN-LEDGF confirm
COc1ccc(NC(=O)Nc2ccc(O)c3ccccc23)cc1,25.0,15.3*,5.7,44.7*,1.6,17.7,6.6,-23.8,8.3
Cn1c(=O)oc2cc(S(=O)(=O)Nc3ccccc3F)ccc21,4.7,2.4,-12.6,-7.8,6.5,.,.,.,.
N#Cc1c(-c2ccccc2)nc(SCC(=O)NC2CCCCC2)[nH]c1=O,-0.7,0.1,3.0,0.7,6.3,.,.,.,.
Cc1ccc(S(=O)(=O)c2c[nH]c3cc4c(cc3c2=O)OCO4)cc1,-2.9,-2.2,7.3,26.1*,-1.0,-7.9,.,.,.
O=C(NC1CCCCC1)C1(c2ccccc2)CC1(Cl)Cl (stereo unspecified),0.9,2.0,9.7,-4.8,2.7,.,.,.,.
Cc1ccc(S(=O)(=O)/N=C2/NC(=O)/C(=C\c3ccccc3)S2)cc1,21.5,2.7,-3.5,9.3,5.5,.,.,.,.
CCN(C(=O)COC(=O)CNC(=O)c1ccc(C)c(C)c1)C1CCS(=O)(=O)C1 (stereo unspecified),-1.1,-0.3,-17.5,1.8,-9.2,.,.,.,.
COc1ccc(-c2cc(=O)n(CCC#N)[nH]2)cc1,.,42.4*,10.7,91.9*,8.3,8.5,-0.4,1.4,0.8
COc1cc(/C=C2\CCCc3c2nc2ccccc2c3C(=O)O)cc(Br)c1O,1.9,-2.8,1.8,7.2,9.5,.,.,.,.
COc1cc(/C=N\Nc2nncn2N)ccc1OC(C)=O,4.4,58.4*,7.7,57.1*,1.4,4.9,-0.3,1.1,2.2
O=C1NC(=S)S/C1=C1\Sc2ccccc2N1CCCS(=O)(=O)O,.,-0.8,-0.2,8.1,-21.1,.,.,.,.
Cc1cc(C(=O)CSc2nn3c(=O)c(C(C)(C)C)nnc3s2)c(C)n1C1CC1,4.4,-0.1,2.9,1.7,-1.8,.,.,.,.
CCOC(=O)c1cnc2c(ccc3ccccc32)c1NCCO,.,-1.0,-4.1,-0.8,-10.7,.,.,.,.
Cc1ccc(C(=O)O/N=C/c2c(C(F)(F)F)nn(C)c2Sc2ccc(Cl)cc2)cc1,.,2.2,-2.8,6.4,-7.9,.,.,.,.
